Test results: ChEMBL document CHEMBL4311965, “Antimicrobial activity of amphipathic α,α-disubstituted β-amino amide derivatives against ESBL - CARBA producing multi-resistant bacteria; effect of halogenation, lipophilicity and cationic character” (Eur J Med Chem, 2019)
Values after ≈ are worked out from the molar mass of the structure shown.

How the values were obtained:
Staphylococcus aureus [1] = assay: Antibacterial activity against Staphylococcus aureus ATCC 9144 cultured in MHB medium assessed as no bacterial growth incubated at 37 degC for 24 hrs by microdilution susceptibility test; type: functional; conditions: ATCC 9144, 24 h
Summary of the method: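 Broth microdilution per CLSI M07-A9 with modifications. Inoculum about 2.5–3 x 10⁴ cells/mL in Mueller-Hinton broth, mixed 1:1 with test derivative. DMSO stocks diluted in double-distilled water, final DMSO <1%. Incubation 24 h at 37 °C (20 °C for C. glutamicum). Growth and sterility controls included; oxytetracycline reference.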

MRC5 = assay: Cytotoxicity against human MRC5 cells assessed as reduction in cell viability incubated for 4 hrs by CellTiter 96 Aqueous One Solution Reagent based assay; conditions: MRC5, 4 h
Summary of the method: (§1)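 HepG2 and MRC-5 cells seeded at 35 000 and 15 000 cells/well respectively, then held overnight at 37 °C, 5% CO₂. Compounds in serum-free MEM Earle's applied for 4 h. MTS reagent (CellTiter 96 AQueous One) added for a further 1 h, absorbance read at 485 nm. Survival expressed relative to medium (negative) and Triton X-100 (positive) controls.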

Staphylococcus aureus [2] = assay: Antibacterial activity against multidrug-resistant Staphylococcus aureus NCTC 10442 cultured in MHB medium assessed as reduction in bacterial growth incubated for 24 hrs by microdilution susceptibility test; type: functional; conditions: NCTC 10442, 24 h
Summary of the method: (§2)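 Broth microdilution per CLSI M07-A9 (modified). Working solutions made from concentrated DMSO stocks kept at r.t., diluted in double-distilled water, final DMSO <1%. Inoculum 1–1.2 x 10⁶ cells/mL in Mueller-Hinton broth, mixed 1:1 with compound. 37 °C, 24 h, four parallels. Read as OD₆₀₀. Where precipitation left residual OD, the point of major OD decrease was taken as the inhibitory concentration.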

Staphylococcus aureus [3] = assay: Antibacterial activity against multidrug-resistant Staphylococcus aureus IHT 99040 cultured in MHB medium assessed as reduction in bacterial growth incubated for 24 hrs by microdilution susceptibility test; type: functional; conditions: IHT 99040, 24 h; summary of the method: as §2
Enterococcus faecium = assay: Antibacterial activity against multidrug-resistant Enterococcus faecium 50901530 cultured in BHIB medium assessed as reduction in bacterial growth incubated for 24 hrs by microdilution susceptibility test; type: functional; conditions: Enterococcus faecium, 50901530, 24 h
Summary of the method: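 Enterococci grown in Brain Heart Infusion broth, otherwise broth microdilution per CLSI M07-A9 (modified). Concentrated DMSO stocks kept at r.t. and diluted in double-distilled water, final DMSO <1%. Inoculum 1–1.2 x 10⁶ cells/mL mixed 1:1 with compound. 37 °C, 24 h, four parallels. OD₆₀₀ read-out, lowest concentration with no growth.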

Escherichia coli [4] = assay: Antibacterial activity against multidrug-resistant Escherichia coli 50639799 producing Verona integron encoded metallo beta-lactamse-29 cultured in MHB medium assessed as reduction in bacterial growth incubated for 24 hrs by microdilution susceptibility test; type: functional; conditions: Escherichia coli, 50639799, 24 h; summary of the method: as §2
Escherichia coli [5] = assay: Antibacterial activity against multidrug-resistant Escherichia coli 50739822 producing New Delhi metallo-beta-lactamase-1 cultured in MHB medium assessed as reduction in bacterial growth incubated for 24 hrs by microdilution susceptibility test; type: functional; conditions: Escherichia coli, 50739822, 24 h; summary of the method: as §2
Escherichia coli [6] = assay: Antibacterial activity against multidrug-resistant Escherichia coli 50857972 producing imipenem-type carbapenemase-26 cultured in MHB medium assessed as reduction in bacterial growth incubated for 24 hrs by microdilution susceptibility test; type: functional; conditions: Escherichia coli, 50857972, 24 h; summary of the method: as §2
Pseudomonas aeruginosa = assay: Antibacterial activity against multidrug-resistant Pseudomonas aeruginosa K44-24 producing imipenem-type carbapenemase-14 cultured in MHB medium assessed as reduction in bacterial growth incubated for 24 hrs by microdilution susceptibility test; type: functional; conditions: K44-24, 24 h; summary of the method: as §2
Klebsiella pneumoniae [7] = assay: Antibacterial activity against multidrug-resistant Klebsiella pneumoniae K47-25 producing carbapenemase-2 cultured in MHB medium assessed as reduction in bacterial growth incubated for 24 hrs by microdilution susceptibility test; type: functional; conditions: K47-25, 24 h; summary of the method: as §2
Klebsiella pneumoniae [8] = assay: Antibacterial activity against multidrug-resistant Klebsiella pneumoniae 50531633 producing New Delhi metallo-beta-lactamase-1 and oxcillinase-181 cultured in MHB medium assessed as reduction in bacterial growth incubated for 24 hrs by microdilution susceptibility test; type: functional; conditions: Klebsiella pneumoniae, 50531633, 24 h; summary of the method: as §2
Acinetobacter baumannii [9] = assay: Antibacterial activity against multidrug-resistant Acinetobacter baumannii K47-42 producing oxcillinase-23 cultured in MHB medium assessed as reduction in bacterial growth incubated for 24 hrs by microdilution susceptibility test; type: functional; conditions: K47-42, 24 h; summary of the method: as §2
Acinetobacter baumannii [10] = assay: Antibacterial activity against multidrug-resistant Acinetobacter baumannii K55-13 producing oxcillinase-24 cultured in MHB medium assessed as reduction in bacterial growth incubated for 24 hrs by microdilution susceptibility test; type: functional; conditions: K55-13, 24 h; summary of the method: as §2
Acinetobacter baumannii [11] = assay: Antibacterial activity against multidrug-resistant Acinetobacter baumannii K63-58 producing oxcillinase-23 cultured in MHB medium assessed as reduction in bacterial growth incubated for 24 hrs by microdilution susceptibility test; type: functional; conditions: K63-58, 24 h; summary of the method: as §2
[12] = Aqueous solubility of the compound in DMSO; type: physicochemical
HepG2 = assay: Cytotoxicity against human HepG2 cells assessed as reduction in cell viability incubated for 4 hrs by CellTiter 96 Aqueous One Solution Reagent based assay; conditions: HepG2, 4 h; summary of the method: as §1

SMILES | MIC (Staphylococcus aureus [1]) | EC50 (MRC5) | MIC (Staphylococcus aureus [2]) | MIC (Staphylococcus aureus [3]) | MIC (Enterococcus faecium) | MIC (Escherichia coli [4]) | MIC (Escherichia coli [5]) | MIC (Escherichia coli [6]) | MIC (Pseudomonas aeruginosa) | MIC (Klebsiella pneumoniae [7]) | MIC (Klebsiella pneumoniae [8]) | MIC (Acinetobacter baumannii [9]) | MIC (Acinetobacter baumannii [10]) | MIC (Acinetobacter baumannii [11]) | solubility [12] | EC50 (HepG2)
NCCNC(=O)C(CN)(Cc1ccc(C(F)(F)F)cc1)Cc1ccc(C(F)(F)F)cc1 | 8 µg/mL (≈ 17.9 µM) | 16 µg/mL (≈ 35.8 µM) | > 32 µg/mL | > 32 µg/mL | 16 µg/mL (≈ 35.8 µM) | > 32 µg/mL | 32 µg/mL (≈ 71.5 µM) | 32 µg/mL (≈ 71.5 µM) | > 32 µg/mL | > 32 µg/mL | 32 µg/mL (≈ 71.5 µM) | > 32 µg/mL | > 32 µg/mL | > 32 µg/mL | Soluble | 
NCCNCC(CN)(Cc1ccc(F)c2ccccc12)Cc1ccc(F)c2ccccc12 | 2 µg/mL (≈ 4.61 µM) | 9 µg/mL (≈ 20.8 µM) | 4 µg/mL (≈ 9.23 µM) | 8 µg/mL (≈ 18.5 µM) | 4 µg/mL (≈ 9.23 µM) | 8 µg/mL (≈ 18.5 µM) | 4 µg/mL (≈ 9.23 µM) | 8 µg/mL (≈ 18.5 µM) | 16 µg/mL (≈ 36.9 µM) | 8 µg/mL (≈ 18.5 µM) | 4 µg/mL (≈ 9.23 µM) | 16 µg/mL (≈ 36.9 µM) | 16 µg/mL (≈ 36.9 µM) | 8 µg/mL (≈ 18.5 µM) |  | 12 µg/mL (≈ 27.7 µM)
N=C(N)NCCNC(=O)C(CNC(=N)N)(Cc1ccc(F)c2ccccc12)Cc1ccc(F)c2ccccc12 | 2 µg/mL (≈ 3.76 µM) |  | 4 µg/mL (≈ 7.52 µM) | 4 µg/mL (≈ 7.52 µM) | 4 µg/mL (≈ 7.52 µM) | 32 µg/mL (≈ 60.2 µM) | 32 µg/mL (≈ 60.2 µM) | 32 µg/mL (≈ 60.2 µM) | > 32 µg/mL | > 32 µg/mL | > 32 µg/mL | > 32 µg/mL | > 32 µg/mL | > 32 µg/mL |  | 
N=C(N)NCCNC(=O)C(CNC(=N)N)(Cc1cc(Br)cc(Br)c1)Cc1cc(Br)cc(Br)c1 | 1 µg/mL (≈ 1.41 µM) | > 64 µg/mL | 2 µg/mL (≈ 2.81 µM) | 2 µg/mL (≈ 2.81 µM) | 4 µg/mL (≈ 5.63 µM) | 8 µg/mL (≈ 11.3 µM) | 8 µg/mL (≈ 11.3 µM) | 8 µg/mL (≈ 11.3 µM) | 16 µg/mL (≈ 22.5 µM) | 32 µg/mL (≈ 45 µM) | 16 µg/mL (≈ 22.5 µM) | 16 µg/mL (≈ 22.5 µM) | 16 µg/mL (≈ 22.5 µM) | 16 µg/mL (≈ 22.5 µM) |  | > 64 µg/mL
N=C(N)NCCNC(=O)C(CNC(=N)N)(Cc1cc(C(F)(F)F)cc(C(F)(F)F)c1)Cc1cc(C(F)(F)F)cc(C(F)(F)F)c1 | 2 µg/mL (≈ 3 µM) | > 64 µg/mL | 8 µg/mL (≈ 12 µM) | 8 µg/mL (≈ 12 µM) | 4 µg/mL (≈ 5.99 µM) | 16 µg/mL (≈ 24 µM) | 32 µg/mL (≈ 47.9 µM) | 32 µg/mL (≈ 47.9 µM) | 32 µg/mL (≈ 47.9 µM) | > 32 µg/mL | > 32 µg/mL | > 32 µg/mL | > 32 µg/mL | > 32 µg/mL |  | > 64 µg/mL
NCCNCC(CN)(Cc1cc(C(F)(F)F)cc(C(F)(F)F)c1)Cc1cc(C(F)(F)F)cc(C(F)(F)F)c1 | 4 µg/mL (≈ 7.02 µM) | 14 µg/mL (≈ 24.6 µM) | 8 µg/mL (≈ 14 µM) | 8 µg/mL (≈ 14 µM) | 8 µg/mL (≈ 14 µM) | 8 µg/mL (≈ 14 µM) | 8 µg/mL (≈ 14 µM) | 8 µg/mL (≈ 14 µM) | 32 µg/mL (≈ 56.2 µM) | 16 µg/mL (≈ 28.1 µM) | 8 µg/mL (≈ 14 µM) | 8 µg/mL (≈ 14 µM) | 8 µg/mL (≈ 14 µM) | 8 µg/mL (≈ 14 µM) |  | 7 µg/mL (≈ 12.3 µM)
NCCNCC(CN)(Cc1ccccc1Br)Cc1ccccc1Br | 16 µg/mL (≈ 35.1 µM) | 8 µg/mL (≈ 17.6 µM) | 16 µg/mL (≈ 35.1 µM) | 8 µg/mL (≈ 17.6 µM) | 16 µg/mL (≈ 35.1 µM) | 16 µg/mL (≈ 35.1 µM) | 16 µg/mL (≈ 35.1 µM) | 16 µg/mL (≈ 35.1 µM) | 32 µg/mL (≈ 70.3 µM) | 16 µg/mL (≈ 35.1 µM) | 16 µg/mL (≈ 35.1 µM) | 16 µg/mL (≈ 35.1 µM) | 16 µg/mL (≈ 35.1 µM) | 16 µg/mL (≈ 35.1 µM) |  | 18 µg/mL (≈ 39.5 µM)
N#CC(Cc1cc(C(F)(F)F)cc(C(F)(F)F)c1)(Cc1cc(C(F)(F)F)cc(C(F)(F)F)c1)C(=O)NCCN | 16 µg/mL (≈ 27.6 µM) | 12 µg/mL (≈ 20.7 µM) | 32 µg/mL (≈ 55.2 µM) | 16 µg/mL (≈ 27.6 µM) | 16 µg/mL (≈ 27.6 µM) | > 32 µg/mL | > 32 µg/mL | > 32 µg/mL | > 32 µg/mL | > 32 µg/mL | > 32 µg/mL | > 32 µg/mL | > 32 µg/mL | > 32 µg/mL | Soluble | 20 µg/mL (≈ 34.5 µM)
NCCNCC(CN)(Cc1cc(Br)cc(Br)c1)Cc1cc(Br)cc(Br)c1 | 2 µg/mL (≈ 3.26 µM) | 15 µg/mL (≈ 24.5 µM) | 4 µg/mL (≈ 6.52 µM) | 8 µg/mL (≈ 13 µM) | 4 µg/mL (≈ 6.52 µM) | 8 µg/mL (≈ 13 µM) | 8 µg/mL (≈ 13 µM) | 8 µg/mL (≈ 13 µM) | 16 µg/mL (≈ 26.1 µM) | 8 µg/mL (≈ 13 µM) | 8 µg/mL (≈ 13 µM) | 16 µg/mL (≈ 26.1 µM) | 8 µg/mL (≈ 13 µM) | 8 µg/mL (≈ 13 µM) |  | 12 µg/mL (≈ 19.6 µM)
